Reference: ChEMBL document CHEMBL1124929, “Indolo[2,1-a]isoquinolines. Syntheses, steroid hormone receptor binding affinities, and cytostatic activity” (1990)

Legend:
MCF7 [1] = experiment: Effect on hormone-dependent MCF-7 human breast cancer cell proliferation at 1x10E-5 M; format: functional
Method in brief: (§1)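 Cells were plated at about 2 × 10⁴ per well in six-well dishes. MCF-7 cells were grown in modified improved MEM with 5% NCS, switched to charcoal-treated NCS two weeks before the test, and exposed for 5 days with a re-dose on day 4. MDA-MB 231 cells were grown in McCoy 5a with 10% NCS and exposed for 2 days. Compounds were given 1 day after plating in 0.1% DMSO, with DMSO-matched controls. Read-out was cell number as % T/C, mean of three experiments with six dishes.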

MDA-MB-231 [2] = experiment: Effect on [3H]thymidine incorporation into MDA-MB 231 human breast cancer cells at 1x10E-5 M; format: functional
Method in brief: (§2)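 Cells were seeded at ~2 × 10⁴ per well, treated from the next day in 0.1% DMSO, with DMSO controls. MCF-7 cells were held in charcoal-stripped NCS for 2 weeks, treated for 5 days and re-dosed on day 4. MDA-MB 231 cells were grown in McCoy 5a/10% NCS and treated for 2 days. At the end, 1 µCi [³H]thymidine per well was added for 2 h. Result is % T/C, mean of three experiments × six dishes.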

MDA-MB-231 [3] = experiment: Effect on [3H]-thymidine incorporation into MDA-MB 231 human breast cancer cells at 1x10E-6M; format: functional; method in brief: as §2
MDA-MB-231 [4] = experiment: Cytostatic effect on hormone-independent MDA-MB 231 human breast cancer cell proliferation at 1x10E-6M; format: functional; method in brief: as §1
MCF7 [5] = experiment: Effect on [3H]-thymidine incorporation into MCF-7 human breast cancer cells at 1x10E-5 M; format: functional; method in brief: as §2
MDA-MB-231 [6] = experiment: Cytostatic effect on hormone-independent MDA-MB 231 human breast cancer cell proliferation at 1x10E-5 M; format: functional; method in brief: as §1
MCF7 [7] = experiment: Effect on [3H]thymidine incorporation into MCF-7 human breast cancer cells at 1x10E-6M; format: functional; method in brief: as §2
MCF7 [8] = experiment: Effect on hormone-dependent MCF-7 human breast cancer cell proliferation at 1x10E-6M; format: functional; method in brief: as §1
[9] = biological target: T1, Androgen Receptor (Bos taurus) (UniProt Q5EM59); experiment: Relative binding affinity(RBA) for 50% displacement of [3H]mibolerone from Androgen receptor compared to testorone
T1 sequence (whole entry): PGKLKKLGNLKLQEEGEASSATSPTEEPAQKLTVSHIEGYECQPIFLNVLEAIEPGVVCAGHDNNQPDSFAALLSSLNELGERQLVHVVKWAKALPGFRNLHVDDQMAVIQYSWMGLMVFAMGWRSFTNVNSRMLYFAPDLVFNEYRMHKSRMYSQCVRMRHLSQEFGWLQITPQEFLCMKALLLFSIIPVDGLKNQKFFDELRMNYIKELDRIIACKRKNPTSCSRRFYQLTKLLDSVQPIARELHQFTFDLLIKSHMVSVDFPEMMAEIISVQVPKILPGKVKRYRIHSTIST
Method in brief: (§3)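 Receptor source was calf uterine cytosol (105000g supernatant, 3 mg/mL protein in assay). Buffers were Tris/EDTA pH 7.4, with NaN₃ for ER, molybdate/glycerol for AR, and sucrose for PR. Tracers were 1 nM [³H]estradiol, [³H]mibolerone or [³H]Org 2058. Incubation was at 0–4 °C for 16 h (ER) or 2 h (AR, PR), with 4–6 competitor concentrations. Nonspecific binding used 2 µM of the unlabeled hormone. Separation was by dextran-coated charcoal. RBA is the ratio of IC50 values for hormone and compound ×100, mean of two triplicate experiments.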

[10] = biological target: Estrogen receptor (Bos taurus) (UniProt Q9XSB5+P49884); experiment: Relative binding affinity(RBA) for 50% displacement of [3H]-estradiol from Estrogen receptor compared to 17-beta-estradiol; format: protein assay; method in brief: as §3
[11] = biological target: T1, Androgen Receptor (Bos taurus); experiment: Relative binding affinities (RBA) for Androgen receptor (AR); method in brief: as §3
Bos taurus = organism: Bos taurus; experiment: Relative binding affinity(RBA) as ratio of progesterone and compound required to displace [3H]-org 2058 binding to Progesterone receptor by 50%; method in brief: as §3
MDA-MB-231 [12] = experiment: Cytostatic effect on hormone-independent MDA-MB 231 human breast cancer cell proliferation at5x10E-6M; format: functional; method in brief: as §1
MDA-MB-231 [13] = experiment: Effect on [3H]thymidine incorporation into MDA-MB 231 human breast cancer cells at 5x10E-6M; format: functional; method in brief: as §2
MCF7 [14] = experiment: Effect on [3H]thymidine incorporation into MCF-7 human breast cancer cells at 5x10E-6M; format: functional; method in brief: as §2
[15] = biological target: T2, Estrogen receptor (Mus musculus) (UniProt O08537+P19785); experiment: (§4) Estrogenic activity in uterotrophic assay in immature mice at 50.0 ug subcutaneous dose; format: functional
T2 sequence (O08537 whole entry, looked up): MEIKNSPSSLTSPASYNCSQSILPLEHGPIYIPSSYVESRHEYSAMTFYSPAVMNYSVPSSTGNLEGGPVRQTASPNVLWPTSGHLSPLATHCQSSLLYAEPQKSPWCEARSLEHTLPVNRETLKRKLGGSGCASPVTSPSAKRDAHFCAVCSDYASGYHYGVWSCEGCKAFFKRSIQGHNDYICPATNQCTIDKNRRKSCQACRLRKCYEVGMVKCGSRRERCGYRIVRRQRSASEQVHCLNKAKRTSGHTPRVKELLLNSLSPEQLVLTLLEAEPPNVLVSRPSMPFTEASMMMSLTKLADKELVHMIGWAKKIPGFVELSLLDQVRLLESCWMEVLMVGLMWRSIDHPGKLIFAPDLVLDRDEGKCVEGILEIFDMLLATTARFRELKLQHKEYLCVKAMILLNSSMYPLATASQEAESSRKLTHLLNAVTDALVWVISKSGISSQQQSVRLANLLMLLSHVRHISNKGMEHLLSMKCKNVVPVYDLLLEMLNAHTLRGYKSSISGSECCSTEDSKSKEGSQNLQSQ
T2 sequence (P19785 whole entry, looked up): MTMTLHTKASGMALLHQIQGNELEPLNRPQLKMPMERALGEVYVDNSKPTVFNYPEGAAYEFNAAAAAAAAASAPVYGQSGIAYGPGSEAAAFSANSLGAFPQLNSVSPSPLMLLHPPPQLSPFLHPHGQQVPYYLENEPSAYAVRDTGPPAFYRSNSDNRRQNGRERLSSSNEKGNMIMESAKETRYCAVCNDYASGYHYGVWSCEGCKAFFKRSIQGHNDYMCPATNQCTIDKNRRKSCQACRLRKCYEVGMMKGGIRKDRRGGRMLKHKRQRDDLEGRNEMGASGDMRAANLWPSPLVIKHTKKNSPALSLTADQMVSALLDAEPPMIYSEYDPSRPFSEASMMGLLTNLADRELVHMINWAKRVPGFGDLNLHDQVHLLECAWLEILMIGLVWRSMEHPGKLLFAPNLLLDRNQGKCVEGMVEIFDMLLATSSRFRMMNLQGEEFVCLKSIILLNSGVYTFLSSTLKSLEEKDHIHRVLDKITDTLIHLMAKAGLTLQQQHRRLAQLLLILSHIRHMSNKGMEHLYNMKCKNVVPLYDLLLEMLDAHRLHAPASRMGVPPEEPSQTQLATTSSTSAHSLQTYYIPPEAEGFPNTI
Method in brief: (§5)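 Immature female NMRI mice, 20 days old, in groups of 6-10, were dosed sc once daily for three consecutive days. Compounds were given in PEG/0.9% saline 1:1; vehicle controls were included. Animals were killed 24 h after the last dose. Uteri were fixed in Bouin solution and the effect was taken as uterine dry weight (mg)/body weight (g) ×100, given as mean ± SD.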

[16] = biological target: T2, Estrogen receptor (Mus musculus); experiment: (§6) Estrogenic activity in uterotrophic assay in immature mice at 250 ug subcutaneous dose; format: functional; method in brief: as §5
[17] = biological target: T2, Estrogen receptor (Mus musculus); experiment: (§7) Estrogenic activity in uterotrophic assay in immature mice at 2 ug subcutaneous dose; format: functional; method in brief: as §5
[18] = biological target: T2, Estrogen receptor (Mus musculus); experiment: (§8) Estrogenic activity in uterotrophic assay in immature mice at 10.0 ug subcutaneous dose; format: functional; method in brief: as §5
[19] = biological target: T2, Estrogen receptor (Mus musculus); experiment: Inhibition of 0.4 ug estrone-stimulated uterine growth in mice at 50.0 ug subcutaneous dose; format: functional
Method in brief: (§9)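 Immature 20-day-old female NMRI mice received sc injections on three consecutive days. Each injection held 0.4 µg estrone plus the compound in PEG/saline 1:1. […] Significance was tested by Mann-Whitney U test.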

[20] = biological target: T2, Estrogen receptor (Mus musculus); experiment: as §6; format: functional; method in brief: as §5; remark: listed apart in the source
[21] = biological target: T2, Estrogen receptor (Mus musculus); experiment: Inhibition of 0.4 ug estrone-stimulated uterine growth in mice at 10.0 ug subcutaneous dose; format: functional; method in brief: as §9
[22] = biological target: T2, Estrogen receptor (Mus musculus); experiment: as §8; format: functional; method in brief: as §5; remark: listed apart in the source
MCF7 [23] = experiment: Effect on hormone-dependent MCF-7 human breast cancer cell proliferation at 5x10E-6M; format: functional; method in brief: as §1
[24] = biological target: T2, Estrogen receptor (Mus musculus); experiment: as §4; format: functional; method in brief: as §5; remark: listed apart in the source
[25] = biological target: T2, Estrogen receptor (Mus musculus); experiment: Inhibition of 0.4 ug estrone-stimulated uterine growth in mice at 250 ug subcutaneous dose; format: functional; method in brief: as §9
MCF7 [26] = experiment: Effect on [3H]thymidine incorporation into MCF-7 human breast cancer cells at 1x10E-5 M; format: functional; method in brief: as §2
[27] = biological target: T2, Estrogen receptor (Mus musculus); experiment: as §7; format: functional; method in brief: as §5; remark: listed apart in the source

RBA [9] | RBA [10] | RBA (Bos taurus) | SMILES | T/C (MCF7 [1]) | T/C (MDA-MB-231 [2]) | T/C (MDA-MB-231 [3]) | T/C (MCF7 [5]) | T/C (MDA-MB-231 [6]) | T/C (MCF7 [7]) | T/C (MCF7 [8]) | T/C (MDA-MB-231 [12]) | T/C (MDA-MB-231 [13]) | other results
 |  |  | CC/C(=C(\c1ccccc1)c1ccc(OCCN(C)C)cc1)c1ccccc1 [TAMOXIFEN] | 17% | 97% | 100% | 5% | 94% | 46% | 51% |  |  | T/C (MDA-MB-231 [4]): 107%
< 0.01 | < 0.01 |  | CC(=O)Oc1cc2c(cc1OC(C)=O)-c1cc3cc(OC(C)=O)c(OC(C)=O)cc3n1CC2 |  |  |  |  |  |  |  |  |  | 
 | 2 | < 0.01 | CC(=O)Oc1ccc2c(c1)CCn1c-2cc2cc(OC(C)=O)ccc21 |  |  |  |  |  |  |  |  |  | relative binding affinity (RBA) [11]: < 0.01
< 0.01 | 0.15 | < 0.01 | CC(=O)Oc1ccc2c(c1)cc1n2CCc2cc(OC(C)=O)c(OC(C)=O)cc2-1 |  |  |  |  |  |  |  |  |  | 
0.01 | 1.5 | < 0.01 | CCc1cc2cc(OC(C)=O)ccc2c2cc3ccc(OC(C)=O)cc3n12 | 5% | 3% | 80% | 3% |  | 70% | 75% | 8% | 7% | 
< 0.01 | 2.5 | < 0.01 | CCC1Cn2c(cc3cc(OC(C)=O)ccc32)-c2ccc(OC(C)=O)cc21 (centres undefined) | 31% | 25% |  |  | 45% |  |  | 88% | 90% | T/C (MCF7 [14]): 95%; Effect [15]: 42.5; Effect [16]: 46.1; Effect [17]: 16.8; Effect [18]: 44.1; inhibition [19]: 23.3%; Effect [20]: 42.7; inhibition [21]: 18.7%; Effect [22]: 21.5; T/C (MCF7 [23]): 97%; Effect [24]: 24.1; inhibition [25]: 22.4%; T/C (MCF7 [26]): 7%; Effect [27]: 50.9
